Laboratory results as given in ChEMBL document CHEMBL2016445, “Discovery of a novel class of potent and orally bioavailable sphingosine 1-phosphate receptor 1 antagonists” (J Med Chem, 2012).

Key:
[1] = Drug uptake in nu/nu homozygous mouse plasma at 100 mg/kg, po as a solution of 10% EtOH/40% PEG400/20% Captisol/water + 1:1 HCl after 1 hr by HPLC/MS/MS analysis; format: ADME, organism-based; set-up: dose 100 mg/kg, route oral
Procedure, shortened: (§1)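 Female Nu/Nu mice (~8 wk, 20-22 g) given a single 100 mpk oral dose at 10 mL/kg. Vehicles: 10% EtOH/45% or 40% PEG400/water + 1 molar equiv HCl, 10% EtOH/40% PEG400/20% Captisol + HCl, or 10% NMP/90% corn oil. Heparinized blood collected 1 and 4 h post-dose; plasma analysed by HPLC/MS/MS.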

[2] = Drug uptake in nu/nu homozygous mouse plasma at 100 mg/kg, po as a solution of 10% EtOH/40% PEG400/20% Captisol/water + 1:1 HCl after 4 hrs by HPLC/MS/MS analysis; format: ADME, organism-based; set-up: dose 100 mg/kg, route oral; procedure, shortened: as §1
[3] = biological target: T1, Sphingosine 1-phosphate receptor 1 (Homo sapiens, UniProt P21453); assay: Antagonist activity at S1P1 receptor expressed in HEK293 cells assessed as inhibition of S1P-induced cAMP response after 90 mins by spectrophotometry; format: functional, cell-based
[4] = AUC (0 to infinity) in overnight fasted beagle dog at 3 mg/kg, po by HPLC/MS/MS analysis; format: ADME, organism-based, Canis lupus familiaris; set-up: time infinity, dose 3 mg/kg, route oral; conditions: plasma
Procedure, shortened: (§2)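 Male beagle dogs fasted overnight and fed again 4 h post-dose; groups of 3. Study design covered 3 mpk IV and PO. Oral dose by gavage at 3 mpk in EtOH/PEG400/water (5:45:50). K-EDTA blood taken pre-dose and at 0.08-48 h. Plasma assayed by HPLC/MS/MS; non-compartmental PK parameters.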

[5] = AUC (0 to infinity) in overnight fasted cynomolgus monkey at 3 mg/kg, po by HPLC/MS/MS analysis; format: ADME, organism-based, Macaca fascicularis; set-up: time infinity, dose 3 mg/kg, route oral; conditions: plasma
Procedure, shortened: (§3)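 Male cynomolgus monkeys fasted overnight and fed again 4 h post-dose; groups of 3. Dosed 3 mpk intravenously and by oral gavage as a solution in EtOH/PEG400/water (5:45:50). K-EDTA blood taken pre-dose and at 0.08-48 h. Plasma assayed by HPLC/MS/MS; non-compartmental analysis.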

[6] = biological target: Sphingosine 1-phosphate receptor 2 (Homo sapiens, UniProt O95136); assay: Antagonist activity at S1P2 receptor expressed in HEK293 cells assessed as inhibition of S1P-induced tango beta-arrestin recruitment preincubated for 30 mins prior S1P addition measured after 16 to 18 hrs by luciferase reporter gene assay; format: functional, cell-based
[7] = Drug uptake in nu/nu homozygous mouse plasma at 100 mg/kg, po as a suspension in 10% NMP/corn oil after 24 hrs by HPLC/MS/MS analysis; format: ADME, organism-based; set-up: dose 100 mg/kg, route oral
[8] = Oral bioavailability in overnight fasted CD Sprague-Dawley rat at 3 mg/kg by HPLC/MS/MS analysis; format: ADME, organism-based; conditions: in vivo
[9] = Half life in overnight fasted CD Sprague-Dawley rat at 3 mg/kg, po by HPLC/MS/MS analysis; format: ADME, organism-based; set-up: dose 3 mg/kg, route oral; conditions: in vivo
Procedure, shortened: (§4)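 Female Sprague-Dawley CD rats (9-10 wk, 201-225 g), fasted overnight and fed again 4 h post-dose. Given 3 mpk orally as a solution in EtOH/PEG400/water (5:45:50), n=4. Jugular-catheter blood drawn into heparin at 0.08-144 h (15 time points). Plasma assayed by HPLC/MS/MS; parameters from non-compartmental analysis.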

Cytochrome P450 2D6 = Cytochrome P450 2D6 (Homo sapiens, UniProt P10635); assay: Inhibition of human CYP2D6 using bufuralol as substrate by LC/MS/MS analysis; format: ADME
Procedure, shortened: (§5)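 Pooled human liver microsomes in 100 mM potassium phosphate, pH 7.4, at 37 °C with 1000 µM NADPH for 15 min. Microsomes 0.15 mg/mL for CYP2C9 and CYP2D6, 0.25 mg/mL for CYP3A4. Inhibitor tested at six concentrations (0.2–50 µM). Reactions quenched with acetonitrile; metabolite measured by LC/MS/MS; IC50 from 4-parameter sigmoidal fit.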

[10] = Cmax in overnight fasted CD Sprague-Dawley rat at 3 mg/kg, po by HPLC/MS/MS analysis; format: ADME, organism-based; set-up: dose 3 mg/kg, route oral; conditions: in vivo; procedure, shortened: as §4
[11] = Oral bioavailability in overnight fasted beagle dog at 3 mg/kg by HPLC/MS/MS analysis; format: ADME, organism-based, Canis lupus familiaris; conditions: in vivo; procedure, shortened: as §2
[12] = Half life in overnight fasted beagle dog at 3 mg/kg, po by HPLC/MS/MS analysis; format: ADME, organism-based, Canis lupus familiaris; set-up: dose 3 mg/kg, route oral; conditions: in vivo; procedure, shortened: as §2
[13] = Antitumor activity against human MDA-MB-231T cells xenografted in athymic nude mouse assessed as tumor growth inhibition at 100 mg/kg, po qd for 14 days post implantation measured for 14 days; format: functional; conditions: 336 h, read-out: TGI
Procedure, shortened: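 MDA-MB-231T cells grown in DMEM with 10% FBS. 1 x 10⁶ cells in ice-cold HBSS implanted into the mammary fat pad of female athymic nude (NCr) mice, 5-8 wk. Daily oral dosing at 10 mL/kg, solutions made fresh daily. Tumor weight measured twice weekly; TGI calculated against vehicle and staging-day weights; 2-tailed t-test, p<0.05.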

[14] = AUC (0 to infinity) in overnight fasted CD Sprague-Dawley rat at 3 mg/kg, po by HPLC/MS/MS analysis; format: ADME, organism-based; set-up: dose 3 mg/kg, route oral, time infinity; conditions: plasma; procedure, shortened: as §4
[15] = biological target: Sphingosine 1-phosphate receptor 3 (Homo sapiens, UniProt Q99500); assay: Antagonist activity at S1P3 receptor expressed in HEK293 cells assessed as inhibition of S1P-induced tango beta-arrestin recruitment preincubated for 30 mins prior S1P addition measured after 16 to 18 hrs by luciferase reporter gene assay; format: functional, cell-based
[16] = Drug uptake in nu/nu homozygous mouse plasma at 100 mg/kg, po as a suspension in 10% NMP/corn oil after 4 hrs by HPLC/MS/MS analysis; format: ADME, organism-based; set-up: dose 100 mg/kg, route oral; procedure, shortened: as §1
[17] = Oral bioavailability in overnight fasted cynomolgus monkey at 3 mg/kg by HPLC/MS/MS analysis; format: ADME, organism-based, Macaca fascicularis; conditions: in vivo; procedure, shortened: as §3
Cytochrome P450 3A4 = Cytochrome P450 3A4 (Homo sapiens, UniProt P08684); assay: Inhibition of human CYP3A4 using testosterone as substrate by LC/MS/MS analysis; format: ADME; procedure, shortened: as §5
[18] = biological target: T1, Sphingosine 1-phosphate receptor 1; assay: Antagonist activity at S1P1 receptor expressed in HEK293 cells assessed as inhibition of S1P-induced tango beta-arrestin recruitment preincubated for 30 mins prior S1P addition measured after 16 to 18 hrs by luciferase reporter gene assay; format: functional, cell-based
[19] = Cmax in overnight fasted beagle dog at 3 mg/kg, po by HPLC/MS/MS analysis; format: ADME, organism-based, Canis lupus familiaris; set-up: dose 3 mg/kg, route oral; conditions: in vivo; procedure, shortened: as §2
[20] = Half life in overnight fasted cynomolgus monkey at 3 mg/kg, po by HPLC/MS/MS analysis; format: ADME, organism-based, Macaca fascicularis; set-up: dose 3 mg/kg, route oral; conditions: in vivo; procedure, shortened: as §3
[21] = Cmax in overnight fasted cynomolgus monkey at 3 mg/kg, po by HPLC/MS/MS analysis; format: ADME, organism-based, Macaca fascicularis; set-up: dose 3 mg/kg, route oral; conditions: in vivo; procedure, shortened: as §3
Cytochrome P450 2C9 = Cytochrome P450 2C9 (Homo sapiens, UniProt P11712); assay: Inhibition of human CYP2C9 using tolbutamide as substrate by LC/MS/MS analysis; format: ADME; procedure, shortened: as §5
Chain of Cytochrome P450 2C9 (P11712 whole entry): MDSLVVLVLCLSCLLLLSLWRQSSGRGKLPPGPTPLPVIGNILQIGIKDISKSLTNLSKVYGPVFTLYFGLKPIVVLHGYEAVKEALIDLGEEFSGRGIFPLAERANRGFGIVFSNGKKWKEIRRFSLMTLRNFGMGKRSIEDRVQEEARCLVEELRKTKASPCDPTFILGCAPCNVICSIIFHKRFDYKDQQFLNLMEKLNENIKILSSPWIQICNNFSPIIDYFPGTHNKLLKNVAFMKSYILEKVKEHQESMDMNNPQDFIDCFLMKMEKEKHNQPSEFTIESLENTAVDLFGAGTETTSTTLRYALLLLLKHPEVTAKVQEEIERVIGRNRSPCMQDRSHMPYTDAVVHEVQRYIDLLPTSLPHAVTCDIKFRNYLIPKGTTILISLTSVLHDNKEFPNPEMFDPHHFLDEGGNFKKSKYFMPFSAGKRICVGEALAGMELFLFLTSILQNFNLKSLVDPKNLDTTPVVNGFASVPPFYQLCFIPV

T1 sequence (P21453 whole entry): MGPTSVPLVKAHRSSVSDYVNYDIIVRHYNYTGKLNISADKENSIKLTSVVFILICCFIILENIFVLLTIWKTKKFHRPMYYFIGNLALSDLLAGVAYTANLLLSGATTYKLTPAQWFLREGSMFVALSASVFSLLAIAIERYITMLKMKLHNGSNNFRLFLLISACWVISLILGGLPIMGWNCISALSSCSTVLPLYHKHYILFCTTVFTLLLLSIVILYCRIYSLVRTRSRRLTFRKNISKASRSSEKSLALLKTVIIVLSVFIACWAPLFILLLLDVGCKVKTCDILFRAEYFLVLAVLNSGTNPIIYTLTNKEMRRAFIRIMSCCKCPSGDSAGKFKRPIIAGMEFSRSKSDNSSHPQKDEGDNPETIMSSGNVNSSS
Chain of Sphingosine 1-phosphate receptor 3 (Q99500 whole entry): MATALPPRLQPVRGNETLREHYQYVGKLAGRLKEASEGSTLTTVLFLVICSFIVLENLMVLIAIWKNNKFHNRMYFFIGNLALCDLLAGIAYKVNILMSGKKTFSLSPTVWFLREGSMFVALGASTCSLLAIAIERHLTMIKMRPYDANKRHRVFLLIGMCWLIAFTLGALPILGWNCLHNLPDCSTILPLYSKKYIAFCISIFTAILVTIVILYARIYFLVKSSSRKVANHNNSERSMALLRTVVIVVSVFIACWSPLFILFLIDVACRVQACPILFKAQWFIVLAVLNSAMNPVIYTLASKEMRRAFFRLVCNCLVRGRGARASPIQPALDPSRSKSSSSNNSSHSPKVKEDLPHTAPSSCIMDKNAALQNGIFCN
Chain of Cytochrome P450 3A4 (P08684 whole entry): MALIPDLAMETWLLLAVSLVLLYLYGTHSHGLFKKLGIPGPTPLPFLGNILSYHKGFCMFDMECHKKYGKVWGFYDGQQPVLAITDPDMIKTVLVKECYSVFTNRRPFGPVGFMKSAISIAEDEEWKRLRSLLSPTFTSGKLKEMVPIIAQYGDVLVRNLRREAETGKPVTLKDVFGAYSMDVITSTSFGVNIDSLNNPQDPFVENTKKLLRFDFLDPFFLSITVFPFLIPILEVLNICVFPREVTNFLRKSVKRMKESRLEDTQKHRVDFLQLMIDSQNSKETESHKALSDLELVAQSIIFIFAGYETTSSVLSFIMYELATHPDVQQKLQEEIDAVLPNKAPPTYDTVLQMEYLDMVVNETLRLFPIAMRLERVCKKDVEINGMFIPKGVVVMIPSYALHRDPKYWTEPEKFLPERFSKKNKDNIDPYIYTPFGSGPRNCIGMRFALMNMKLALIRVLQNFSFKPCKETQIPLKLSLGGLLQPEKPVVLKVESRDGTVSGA
Chain of Cytochrome P450 2D6 (P10635 whole entry): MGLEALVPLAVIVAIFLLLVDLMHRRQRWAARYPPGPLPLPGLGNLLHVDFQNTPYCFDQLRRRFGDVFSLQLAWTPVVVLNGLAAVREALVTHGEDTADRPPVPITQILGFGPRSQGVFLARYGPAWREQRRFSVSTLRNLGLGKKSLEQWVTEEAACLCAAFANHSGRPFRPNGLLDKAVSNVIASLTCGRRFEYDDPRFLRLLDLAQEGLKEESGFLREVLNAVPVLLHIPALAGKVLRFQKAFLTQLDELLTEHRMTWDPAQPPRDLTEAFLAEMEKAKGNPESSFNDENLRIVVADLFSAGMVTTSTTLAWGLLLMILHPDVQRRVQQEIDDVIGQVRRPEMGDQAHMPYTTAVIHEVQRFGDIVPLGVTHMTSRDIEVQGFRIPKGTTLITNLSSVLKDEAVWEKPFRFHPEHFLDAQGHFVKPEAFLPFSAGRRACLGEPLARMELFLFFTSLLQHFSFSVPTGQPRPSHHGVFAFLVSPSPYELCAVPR
Chain of Sphingosine 1-phosphate receptor 2 (O95136 whole entry): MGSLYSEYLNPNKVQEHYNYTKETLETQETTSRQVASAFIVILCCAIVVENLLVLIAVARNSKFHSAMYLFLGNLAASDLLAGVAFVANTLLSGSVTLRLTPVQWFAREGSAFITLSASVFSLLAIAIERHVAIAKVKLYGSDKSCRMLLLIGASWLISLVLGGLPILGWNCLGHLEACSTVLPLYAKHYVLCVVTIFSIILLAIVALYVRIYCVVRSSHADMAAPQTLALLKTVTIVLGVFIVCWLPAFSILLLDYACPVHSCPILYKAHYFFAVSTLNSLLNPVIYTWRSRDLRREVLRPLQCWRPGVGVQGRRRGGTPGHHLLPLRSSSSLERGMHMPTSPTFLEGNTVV

`O=C(Cc1c[nH]cn1)N[C@@H](COCc1ccccc1)c1nc2cc(Oc3ccc(F)cc3)ccc2[nH]1` gave a concentration at 1 h [1] of 18.7 µM, a concentration at 4 h [2] of 2700 nM and an IC50 [3] of 239 nM.

With `O=C(Nc1ccc(Oc2ccc(F)cc2)cc1)[C@@H]1C[C@@H](Cc2ccc(F)cc2)CN1C(=O)Cn1ccnn1` the AUC(0-inf) [4] was 108 µM·h, the AUC(0-inf) [5] was 16.7 µM·h and the IC50 [6] was over 10 µM. It also gave a concentration at 24 h [7] of 4.7 µM, a bioavailability [8] of 76.4% and a half-life [9] of 1350 min. The IC50 (Cytochrome P450 2D6) was 20.3 µM, the Cmax [10] was 3.2 µM and the bioavailability [11] was 99.9%. For the same molecule, the half-life [12] was 2040 min, the inhibition in vivo at 100 mg/kg [13] was 43% and the AUC(0-inf) [14] was 108 µM·h. The IC50 [15] was over 10 µM, the concentration at 4 h [16] was 16.7 µM and the bioavailability [17] was 45.7%. It also gave an IC50 (Cytochrome P450 3A4) of over 20 µM, an IC50 [18] of 26 nM and a Cmax [19] of 5.4 µM. It also gave a half-life [20] of 384 min, an IC50 [3] of 5.8 nM and a Cmax [21] of 1500 nM. The IC50 (Cytochrome P450 2C9) was 17.3 µM.
